tested on: Mycobacterium tuberculosis; test: Induction of membrane damage in Mycobacterium bovis BCG after 60 mins by DiOC2 probe-based fluorescence assay; format: functional; settings: variant bovis BCG, 1 h
How it was run: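 Cell-based assay. Mid-log phase BCG culture was pre-loaded with DiOC2 before compound exposure. Fluorescence was read as the red-shifted emission at 600 nm, which tracks membrane potential. CCCP served as the positive control, and IC50 was derived.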

**Q.** Which IC50 does the source give for `Cc1ccc2nc(-c3ccc(F)cc3)c(OCCCNc3ccc(F)c(C)n3)n2c1` here?
**A.** Its IC50 is over 100 µM.

**Q.** How did the IC50 turn out when `O=c1c(NCc2cnccn2)c(-c2ccc(N3CCOCC3)cc2)c1=O` was run?
**A.** Its IC50 is over 100 µM.

**Q.** `Cc1ccc2nc(-c3ccc(F)cc3)c(OCCCNc3ccc(F)c(C)c3)n2c1` was tested. Which IC50 did it give?
**A.** Its IC50 is over 100 µM.

**Q.** `Cc1ccc2nc(-c3ccccc3)c(OCCCOc3ccccc3)n2c1` was tested. Which IC50 did it give?
**A.** Its IC50 is over 100 µM.

**Q.** `O=c1c(NCc2ccccn2)c(-c2ccc(N3CCOCC3)cc2)c1=O` was tested. Which IC50 did it give?
**A.** Its IC50 is over 100 µM.

**Q.** Which IC50 does the source give for `c1ccc(OCCCOc2c(-c3ccccc3)nc3ccccn23)cc1` here?
**A.** The IC50 was over 100 µM.
